Where “and” joins values, the source holds several entries; their conditions need not be identical. Identical values can stand only once.
Test system: HEK-293T
Assay: Multiplex assay against HEK293T
Assay type: toxicity, cell-based
Settings: human
In short: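 Tubulin, mitochondrial-mass and membrane-permeability phenotypes are per cents of healthy-nucleus cells. Cells were gated by CellPathfinder machine learning into Hoechst high-intensity objects or normal cells, normal cells into healthy, pyknosed or fragmented nuclei, and pyknosed cells into mitotic or apoptotic. Before that, live cells stained at seeding with Hoechst33342, BioTracker Green Microtubule Cytoskeleton Dye, MitoTracker Red and Annexin V Alexa Fluor 680 were imaged on a CQ1 microscope at 37°C and 5% CO2 after compound addition.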

[1] = 12 h, 1 µM, compound concentration 1 uM
[2] = 12 h, 10 µM, compound concentration 10 uM
[3] = 24 h, 1 µM, compound concentration 1 uM
[4] = 24 h, 10 µM, compound concentration 10 uM
[5] = 48 h, 1 µM, compound concentration 1 uM
[6] = 48 h, 10 µM, compound concentration 10 uM

C=CCN1C[C@H](C(=O)N(CCCN(C)C)C(=O)NCC)C[C@@H]2c3cccc4[nH]cc(c34)C[C@H]21 [CABERGOLINE]
Population Apoptotic (%) [1]: 36% and 37%
Population Fragmented Nuclei (%) [1]: 4% and 5%
Population Healthy Nuclei (%) [1]: 76% and 79%
Population Hoechst High Intensity Objects (%) [1]: 8%
Population Membrane Permeable-Phenotype (%) [1]: 0%
Population Mitochondria Different-Phenotype (%) [1]: 51% and 68%
Population Mitotic Cells (%) [1]: 63% and 62%
Population Normal (%) [1]: 91%
Population Pyknosed Nuclei (%) [1]: 18% and 14%
Population Tubulin-Different-Phenotype (%) [1]: 41% and 24%
Total Cell Count [1]: 370 and 322
Population Apoptotic (%) [2]: 53% and 60%
Population Fragmented Nuclei (%) [2]: 8% and 6%
Population Healthy Nuclei (%) [2]: 76% and 78%
Population Hoechst High Intensity Objects (%) [2]: 12% and 8%
Population Membrane Permeable-Phenotype (%) [2]: 0%
Population Mitochondria Different-Phenotype (%) [2]: 65% and 81%
Population Mitotic Cells (%) [2]: 46% and 40%
Population Normal (%) [2]: 87% and 91%
Population Pyknosed Nuclei (%) [2]: 14%
Population Tubulin-Different-Phenotype (%) [2]: 54% and 55%
Total Cell Count [2]: 438 and 371
Population Apoptotic (%) [3]: 43% and 40%
Population Fragmented Nuclei (%) [3]: 9% and 6%
Population Healthy Nuclei (%) [3]: 80% and 83%
Population Hoechst High Intensity Objects (%) [3]: 4% and 6%
Population Membrane Permeable-Phenotype (%) [3]: 1% and 0%
Population Mitochondria Different-Phenotype (%) [3]: 29% and 46%
Population Mitotic Cells (%) [3]: 56% and 59%
Population Normal (%) [3]: 95% and 93%
Population Pyknosed Nuclei (%) [3]: 10% and 9%
Population Tubulin-Different-Phenotype (%) [3]: 20% and 19%
Total Cell Count [3]: 512 and 406
Population Apoptotic (%) [4]: 37% and 42%
Population Fragmented Nuclei (%) [4]: 10%
Population Healthy Nuclei (%) [4]: 77% and 79%
Population Hoechst High Intensity Objects (%) [4]: 8% and 12%
Population Membrane Permeable-Phenotype (%) [4]: 0%
Population Mitochondria Different-Phenotype (%) [4]: 51% and 64%
Population Mitotic Cells (%) [4]: 62% and 57%
Population Normal (%) [4]: 91% and 87%
Population Pyknosed Nuclei (%) [4]: 11% and 9%
Population Tubulin-Different-Phenotype (%) [4]: 48% and 43%
Total Cell Count [4]: 556 and 425
Population Apoptotic (%) [5]: 13% and 35%
Population Fragmented Nuclei (%) [5]: 12% and 11%
Population Healthy Nuclei (%) [5]: 80% and 81%
Population Hoechst High Intensity Objects (%) [5]: 4% and 3%
Population Membrane Permeable-Phenotype (%) [5]: 1%
Population Mitochondria Different-Phenotype (%) [5]: 21% and 23%
Population Mitotic Cells (%) [5]: 86% and 65%
Population Normal (%) [5]: 95% and 96%
Population Pyknosed Nuclei (%) [5]: 7% and 6%
Population Tubulin-Different-Phenotype (%) [5]: 16% and 10%
Total Cell Count [5]: 763 and 633
Population Apoptotic (%) [6]: 26% and 43%
Population Fragmented Nuclei (%) [6]: 13% and 10%
Population Healthy Nuclei (%) [6]: 76% and 82%
Population Hoechst High Intensity Objects (%) [6]: 5% and 6%
Population Membrane Permeable-Phenotype (%) [6]: 0%
Population Mitochondria Different-Phenotype (%) [6]: 35% and 32%
Population Mitotic Cells (%) [6]: 73% and 56%
Population Normal (%) [6]: 94% and 93%
Population Pyknosed Nuclei (%) [6]: 9% and 6%
Population Tubulin-Different-Phenotype (%) [6]: 25% and 20%
Total Cell Count [6]: 786 and 676

CCCCC[C@H](O)/C=C/[C@H]1[C@H](O)CC(=O)[C@@H]1CCCCCCC(=O)O [ALPROSTADIL]
Population Apoptotic (%) [1]: 35% and 50%
Population Fragmented Nuclei (%) [1]: 7% and 6%
Population Healthy Nuclei (%) [1]: 79% and 80%
Population Hoechst High Intensity Objects (%) [1]: 7% and 6%
Population Membrane Permeable-Phenotype (%) [1]: 0%
Population Mitochondria Different-Phenotype (%) [1]: 42% and 55%
Population Mitotic Cells (%) [1]: 64% and 49%
Population Normal (%) [1]: 92% and 93%
Population Pyknosed Nuclei (%) [1]: 13%
Population Tubulin-Different-Phenotype (%) [1]: 28% and 18%
Total Cell Count [1]: 471 and 392
Population Apoptotic (%) [2]: 33%
Population Fragmented Nuclei (%) [2]: 7%
Population Healthy Nuclei (%) [2]: 78% and 75%
Population Hoechst High Intensity Objects (%) [2]: 6% and 9%
Population Membrane Permeable-Phenotype (%) [2]: 1% and 0%
Population Mitochondria Different-Phenotype (%) [2]: 48% and 64%
Population Mitotic Cells (%) [2]: 66%
Population Normal (%) [2]: 93% and 90%
Population Pyknosed Nuclei (%) [2]: 14% and 17%
Population Tubulin-Different-Phenotype (%) [2]: 33% and 30%
Total Cell Count [2]: 318 and 309
Population Apoptotic (%) [3]: 35% and 34%
Population Fragmented Nuclei (%) [3]: 9% and 6%
Population Healthy Nuclei (%) [3]: 79% and 85%
Population Hoechst High Intensity Objects (%) [3]: 3% and 4%
Population Membrane Permeable-Phenotype (%) [3]: 1% and 0%
Population Mitochondria Different-Phenotype (%) [3]: 22% and 35%
Population Mitotic Cells (%) [3]: 64% and 65%
Population Normal (%) [3]: 96% and 95%
Population Pyknosed Nuclei (%) [3]: 10% and 8%
Population Tubulin-Different-Phenotype (%) [3]: 15% and 14%
Total Cell Count [3]: 605 and 526
Population Apoptotic (%) [4]: 32% and 36%
Population Fragmented Nuclei (%) [4]: 11% and 7%
Population Healthy Nuclei (%) [4]: 76% and 79%
Population Hoechst High Intensity Objects (%) [4]: 2% and 8%
Population Membrane Permeable-Phenotype (%) [4]: 0%
Population Mitochondria Different-Phenotype (%) [4]: 26% and 50%
Population Mitotic Cells (%) [4]: 67% and 63%
Population Normal (%) [4]: 97% and 91%
Population Pyknosed Nuclei (%) [4]: 12%
Population Tubulin-Different-Phenotype (%) [4]: 23% and 22%
Total Cell Count [4]: 439 and 345
Population Apoptotic (%) [5]: 32% and 13%
Population Fragmented Nuclei (%) [5]: 13% and 16%
Population Healthy Nuclei (%) [5]: 79% and 77%
Population Hoechst High Intensity Objects (%) [5]: 2% and 3%
Population Membrane Permeable-Phenotype (%) [5]: 2% and 0%
Population Mitochondria Different-Phenotype (%) [5]: 12% and 21%
Population Mitotic Cells (%) [5]: 67% and 86%
Population Normal (%) [5]: 97% and 96%
Population Pyknosed Nuclei (%) [5]: 7% and 6%
Population Tubulin-Different-Phenotype (%) [5]: 11% and 12%
Total Cell Count [5]: 1005 and 714
Population Apoptotic (%) [6]: 25% and 20%
Population Fragmented Nuclei (%) [6]: 15% and 14%
Population Healthy Nuclei (%) [6]: 76% and 79%
Population Hoechst High Intensity Objects (%) [6]: 2%
Population Membrane Permeable-Phenotype (%) [6]: 1% and 0%
Population Mitochondria Different-Phenotype (%) [6]: 17% and 30%
Population Mitotic Cells (%) [6]: 75% and 80%
Population Normal (%) [6]: 97%
Population Pyknosed Nuclei (%) [6]: 7% and 6%
Population Tubulin-Different-Phenotype (%) [6]: 15% and 14%
Total Cell Count [6]: 685 and 537

From ChEMBL document CHEMBL5724801, “EUbOPEN Chemogenomics Library - Multiplex” (2024)
